# Measurements from ChEMBL document CHEMBL4706486, “Usnic acid derivatives as tau-aggregation and neuroinflammation inhibitors” (Eur J Med Chem, 2020).
# Active and inactive are the calls of the source. The rule behind the calls is not given here.
# How the values were obtained:
# [1] = organism: Homo sapiens; assay: Inhibition of acetyl-PHF6 amide self-aggregation (unknown origin) in pH 7.4 phosphate buffer at 10 uM and 25 degreeC measured every 1 min for 120 mins under shaking condition by ThT fluorescence assay relative to control
# Method in brief: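 AcPHF6 dissolved in HFIP, dried overnight, 1 mM water stock used at once. Final 100 μM peptide, 20 μM ThT, 10 μM compound (≤0.1% DMSO) in 50 mM phosphate buffer pH 7.4, 25 °C. Ex 440/em 490 nm read each minute for 120 min, 10 s shaking (400 rpm) before each read. Inhibition from mean signal at 50–60 min; ≥3 wells; mean ± SD of three experiments; DMSO negative control.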
# [2] = organism: Homo sapiens; assay: Inhibition of acetyl-PHF6 amide self-aggregation (unknown origin) in pH 7.4 phosphate buffer assessed as decrease in absorbance intensity at 10 uM and 25 degreeC measured immediately after 10 sec vibration per minute for 120 mins under shaking condition by circular dichroism spectroscopy
# Method in brief: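 Fresh samples of 100 μM AcPHF6 with 10 μM compound (≤0.1% DMSO) in 50 mM phosphate buffer pH 7.4. 10 s vibration per minute at 25 °C over 120 min. Spectra 260–200 nm, 1 mm quartz cell, 1 nm bandwidth, 50 nm/min scan. Solvent and compound contributions subtracted, converted to Δε per residue, Savitzky-Golay smoothed.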
# [3] = organism: Homo sapiens; assay: Inhibition of acetyl-PHF6 amide self-aggregation (unknown origin) in pH 7.4 phosphate buffer assessed as absence of fibrillar material at 20 uM and 25 degreeC measured after 10 mins by phosphotungstic acid staining based TEM analysis
# [4] = organism: Homo sapiens; assay: Inhibition of acetyl-PHF6 amide self-aggregation (unknown origin) in pH 7.4 phosphate buffer assessed as appearance of dot like structure with <5 nm at 20 uM and 25 degreeC measured after 10 mins by phosphotungstic acid staining based TEM analysis
# [5] = biological target: Microtubule-associated protein tau (Homo sapiens) (UniProt P10636); assay: Inhibition of heparin-induced recombinant full length His-tagged 2N4R tau self-aggregation (unknown origin) expressed in Escherichia coli BL21 (DE3) at 10 uM measured after 6 mins by ThT fluorescence assay
# Chain of Microtubule-associated protein tau (Homo sapiens) (P10636 whole entry): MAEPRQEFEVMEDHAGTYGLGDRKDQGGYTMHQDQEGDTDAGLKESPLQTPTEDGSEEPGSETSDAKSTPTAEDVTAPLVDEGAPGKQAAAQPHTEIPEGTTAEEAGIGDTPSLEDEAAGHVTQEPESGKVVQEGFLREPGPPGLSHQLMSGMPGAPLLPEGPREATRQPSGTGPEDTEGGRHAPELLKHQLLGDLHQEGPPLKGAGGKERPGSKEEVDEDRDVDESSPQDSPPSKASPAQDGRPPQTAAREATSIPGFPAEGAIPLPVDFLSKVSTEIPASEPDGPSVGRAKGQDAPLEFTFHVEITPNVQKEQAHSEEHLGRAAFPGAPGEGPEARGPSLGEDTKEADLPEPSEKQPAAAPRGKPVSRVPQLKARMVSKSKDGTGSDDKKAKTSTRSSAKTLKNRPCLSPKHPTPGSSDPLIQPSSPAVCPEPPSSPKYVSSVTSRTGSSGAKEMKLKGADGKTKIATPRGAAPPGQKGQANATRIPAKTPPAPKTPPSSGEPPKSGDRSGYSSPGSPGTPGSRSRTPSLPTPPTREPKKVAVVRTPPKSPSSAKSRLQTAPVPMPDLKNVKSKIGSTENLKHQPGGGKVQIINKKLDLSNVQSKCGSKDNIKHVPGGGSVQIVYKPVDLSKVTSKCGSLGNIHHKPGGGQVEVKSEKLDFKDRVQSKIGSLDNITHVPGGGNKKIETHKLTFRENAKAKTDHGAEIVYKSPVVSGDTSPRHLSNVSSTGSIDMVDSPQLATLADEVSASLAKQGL
# Method in brief: (§1)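 His-tagged full-length 2N4R tau from E. coli BL21(DE3) (pET-28a, 1 mM IPTG, 37 °C), BCA-quantified, stored −80 °C. 10 μM tau with 10 μM compound and 1 mM DTT in 1× PBS at 37 °C, aggregation started with 10 μM heparin (MW 6117), 10 μM ThT. Ex 440/em 490 nm, read every 4 min with 2 min shaking (600 rpm) before reading.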
# [6] = biological target: Microtubule-associated protein tau (Homo sapiens) (UniProt P10636); assay: Inhibition of heparin-induced recombinant full length His-tagged 2N4R tau self-aggregation (unknown origin) expressed in Escherichia coli BL21 (DE3) assessed as reduction in aggregate formation at 10 uM measured after 6 mins by ThT fluorescence assay relative to control; method in brief: as §1
# [7] = tested on: SH-SY5Y; assay: Cytotoxicity against human SH-SY5Y cells assessed as reduction in cell survival at 30 uM measured after 24 hrs by MTT assay; type: cell-based
# Method in brief: (§2)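 Cells in high-glucose DMEM with 10% FBS, 5% CO₂, 37 °C, seeded 3000–5000/well, exposed to compound 24 h. MTT (0.5 mg/mL) 4 h, formazan dissolved in DMSO, absorbance 570 nm (reference 630 nm). Viability as percent of untreated control; mean ± SD, three independent experiments.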
# [8] = tested on: L02; assay: Cytotoxicity against human L02 cells assessed as effect on cell viability at <=40 uM measured after 24 hrs by MTT assay; type: cell-based; settings: l02, 24 h; method in brief: as §2
# [9] = tested on: BV-2; assay: Cytotoxicity against mouse BV-2 cells at 20 uM measured after 24 hrs by MTT assay; type: cell-based; settings: bv-2, 24 h; method in brief: as §2
# [10] = tested on: BV-2; assay: Antiinflammatory activity in mouse BV-2 cells assessed as inhibition of LPS-induced NO production at 10 uM pretreated with compound for 1 hr followed by LPS stimulation and measured after 18 hrs by Griess assay relative to control; type: functional; settings: time 19 hrs
# Method in brief: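 BV2 microglia grown in high-glucose DMEM with 10% FBS, seeded at 3 × 10^4 cells/well, preincubated with compound 1 h, then LPS (final 1 µg/ml) for 18 h. Supernatant mixed with equal volume Griess reagent, 10 min at 25 °C, absorbance 540 nm. Inhibition = (F_L−F_C)/(F_L−F₀) × 100. Mean ± SD, three independent experiments.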
# [11] = Acute toxicity in Sprague-Dawley rat model of OA-induced dementia assessed as mortality at 5 to 10 mg/kg, ip administered for 7 days; type: organism-based; settings: in vivo, 168 h, dose 5-10 mg/kg, time 7 day
# Method in brief: (§3)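 Adult male SD rats (260-280 g), n = 8 per group. Compound given ip at 5 or 10 mg/kg daily for 7 days in saline with 8% DMSO and 1% Tween-80 cosolvent; controls got vehicle. Okadaic acid (300 ng in 1.5 μL saline) then injected stereotaxically into right dorsal hippocampus under isoflurane, and ip dosing continued 7 more days. Body weight recorded throughout; swimming speed recorded in Morris water maze.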
# [12] = tested on: Rattus norvegicus; assay: Cognitive enhancing effect in Sprague-Dawley rat model of OA-induced dementia assessed as average escape latency time to hidden platform at 5 to 10 mg/kg, ip administered for 7 days by Morris water maze test (reference value: 12.5 to 37.2 sec); type: functional; settings: dose 5-10 mg/kg; time 7 day
# Method in brief: (§4)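 Male SD rats (n = 8/group), ip dosing at 5 or 10 mg/kg in saline with 8% DMSO and 1% Tween-80 for 7 days, then OA (300 ng in 1.5 μL saline) microinjected into right dorsal hippocampus. Dosing continued 7 days after OA. Morris water maze: 5 training days recording escape latency, distance and swim speed; day-6 probe trial, platform removed, 60 s search, quadrant time and crossings counted. Two-way ANOVA versus model; SEM.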
# [13] = Toxicity in Sprague-Dawley rat model of OA-induced dementia assessed as effect on swimming speed at 5 to 10 mg/kg, ip administered for 7 days; type: organism-based; settings: in vivo, 168 h, dose 5-10 mg/kg, time 7 day; method in brief: as §3
# [14] = tested on: Rattus norvegicus; assay: Cognitive enhancing effect in Sprague-Dawley rat model of OA-induced dementia assessed as increase in time spent in virtual platform quadrant at 10 mg/kg, ip administered for 7 days by Morris water maze test; type: functional, organism-based; settings: time 7.0 day; method in brief: as §4
# [15] = tested on: Rattus norvegicus; assay: Cognitive enhancing effect in Sprague-Dawley rat model of OA-induced dementia assessed as increase in number of platform crossing at 10 mg/kg, ip administered for 7 days by Morris water maze test; type: functional, organism-based; settings: time 7.0 day; method in brief: as §4
# [16] = Acute toxicity in Sprague-Dawley rat model of OA-induced dementia assessed as effect on body weight at 5 to 10 mg/kg, ip administered for 14 days; settings: in vivo, 336 h
smiles,measurement,setting,value
CC(=O)c1c(O)c(C)c(O)c2c1OC1=Cc3c(c(C)nn3-c3ccc(C(=O)O)cc3)C(=O)[C@@]12C,inhibition,[1],51.7%
same,inhibition,[2],Active
same,inhibition,[3],Active
same,inhibition,[4],Active
same,inhibition,[5],Active
same,inhibition,[6],50%
same,Activity,[7],Toxic
same,Activity,[8],Non-Toxic
same,Activity,[9],Non-Toxic
same,inhibition at 10 µM,[10],41%
same,Activity,[11],Non-Toxic
same,Time,[12],18.5 s
same,Activity,[13],Non-Toxic
same,Activity,[14],Active
same,Activity,[15],Active
same,Activity,[16],Non-Toxic
